# Calb FLC = affects C. albicans growth with fluconazole | C. albicans CaCi-2 (fluconazole-resistant clinical isolate) + fluconazole, Alamar Blue growth, 48 h | growth inhibition, % (no concentration beside the values) | hit rate 0.57% among 300,000 | AID 1979;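 active = growth inhibition above about 58% in most replicates, limit read from the data, passing the limit was not always enough; inconclusive = exactly half the replicates above a set limit; inactive = most replicates below a set limit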;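 also: all wells also contain fluconazole at 8 µg/ml as a sub-toxic cotreatment; 0% = median of DMSO wells and 100% = median of geldanamycin control wells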
# CSC inhib = blocks cancer stem cells; cancer stem cell-like cells viability, luminescence; inhibition, % at 7.5 µM; hit rate 1.1% among 300,000; AID 2717; in the data active = inhibition above about 75%; inconclusive = no clear call, values can overlap the other calls; tested in HMLE shEcad cells
# Beta cell apopt = blocks beta cell apoptosis. INS-1E cytokine-induced death, ATP luminescence, 48 h; percent of positive-control rescue, neutral wells zero. protection from apoptosis, % (concentration not given with the values). hit rate 0.8% among 300,000. AID 435005;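 active = Every replicate reaches about 75%, or at least half do and their mean reaches it too, limit read from the data; inconclusive = At least half of replicates reach the limit but their mean does not; inactive = Under half of replicates reach the limit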;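 also: 0% = cytokine-treated negative control wells and 100% = positive control rescue; higher means more ATP so stronger rescue from cytokine killing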
# Mdm2-MdmX inh = disrupts the human Mdm2-MdmX interaction | hit rate 3% among 330,000 | SaOS-2 split-luciferase Mdm2/MdmX complementation, luminescence | O15151+Q00987 | inhibition, % at 8 µM;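 active = inhibition of at least 50% at 8 µM in the primary screen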
# Target sequence (O15151 whole entry, looked up): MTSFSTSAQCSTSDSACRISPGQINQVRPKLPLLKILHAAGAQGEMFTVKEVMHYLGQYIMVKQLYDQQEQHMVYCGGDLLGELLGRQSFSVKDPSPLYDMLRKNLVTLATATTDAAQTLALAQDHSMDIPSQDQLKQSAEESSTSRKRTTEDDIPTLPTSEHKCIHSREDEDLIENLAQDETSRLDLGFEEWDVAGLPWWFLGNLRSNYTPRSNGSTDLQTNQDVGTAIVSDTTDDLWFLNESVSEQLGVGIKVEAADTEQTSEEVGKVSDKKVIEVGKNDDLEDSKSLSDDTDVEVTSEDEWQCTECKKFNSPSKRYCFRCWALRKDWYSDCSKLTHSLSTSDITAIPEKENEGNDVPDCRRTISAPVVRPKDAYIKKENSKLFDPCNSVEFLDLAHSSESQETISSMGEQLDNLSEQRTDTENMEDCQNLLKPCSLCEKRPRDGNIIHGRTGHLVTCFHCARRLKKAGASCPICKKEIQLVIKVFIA
# Target sequence (Q00987 whole entry, looked up): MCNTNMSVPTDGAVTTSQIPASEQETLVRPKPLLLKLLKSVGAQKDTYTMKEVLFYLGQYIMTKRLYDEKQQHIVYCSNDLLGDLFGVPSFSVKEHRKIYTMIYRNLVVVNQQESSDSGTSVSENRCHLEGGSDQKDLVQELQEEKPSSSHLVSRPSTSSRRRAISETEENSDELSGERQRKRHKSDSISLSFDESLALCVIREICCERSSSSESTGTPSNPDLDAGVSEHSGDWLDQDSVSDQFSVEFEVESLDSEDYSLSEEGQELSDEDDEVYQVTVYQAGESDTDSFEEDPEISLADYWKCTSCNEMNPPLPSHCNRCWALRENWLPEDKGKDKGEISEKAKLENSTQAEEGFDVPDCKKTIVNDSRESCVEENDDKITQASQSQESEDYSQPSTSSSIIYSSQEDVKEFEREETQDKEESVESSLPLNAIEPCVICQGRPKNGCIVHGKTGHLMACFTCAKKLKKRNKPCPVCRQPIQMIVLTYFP
# T cruzi repl = T. cruzi replication inhibition | T. cruzi beta-gal in NIH3T3, luminescence, 90 h | inhibition, % (no concentration beside the values) | hit rate 1.4% among 300,000 | AID 1885;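 active = mean inhibition across valid replicates above about 55%, limit read from the data; inconclusive = mean below that limit but half or more replicates reach it; inactive = mean below it, under half of replicates reach it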;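 also: signal also drops with host cell toxicity which is not excluded here; 0% = plate median of DMSO wells and 100% = zero luminescence signal; higher percent means less beta-gal luminescence so fewer parasites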
#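 Assay system: NIH/3T3 fibroblasts plus reporter T. cruzi. Amount: NIH/3T3 cells, 5,000 per well. Buffer or medium: DMEM, 2% fetal bovine serum. Doses: compound pinned at 50 nL/well, DMSO. Schedule: ≥90 h infection period, 3 h prior cell attachment. Signal: luminescent β-galactosidase signal after 60 min lysis. Read-out: parasite load inhibition, %.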
# SKKanGAS inh = inhibitors of SKKanGAS S. pyogenes growth in kanamycin (SK-promoter or general growth effect) | BacTiter-Glo, 6 h | AID 1662 | inhibition, % at 7.5 µM | hit rate 1.3% among 300,000;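 active = mean replicate score, as percent of positive control median, at least 50; inconclusive = mean below 50 but one replicate at or above 50; inactive = mean and every replicate below 50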;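 also: strain carries kanamycin resistance gene driven by streptokinase promoter and grows in 40 µg/ml kanamycin; loss of luminescence reflects streptokinase promoter inhibition or plain growth inhibition; 0% = median of DMSO wells and 100% = positive control at its reference dose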
# Active calls of the source: *; ? = inconclusive; · = no result shown. Sampled rows, rich in hits. Any-hit rate of the full collection: about 5.7%.
SMILES,Calb FLC,CSC inhib,Beta cell apopt,Mdm2-MdmX inh,T cruzi repl,SKKanGAS inh
COc1cc(/C=C2\C(C)=C(C#N)c3nc(N)c(C#N)c(C)c32)ccc1OCC(=O)O,-7,-6,-1,8,-3,3
CN1CCN(c2ccccc2NC(=O)c2ccc(-c3ccc(Br)cc3)o2)CC1,-3,61,35,48,65*,3
COc1cc(/C=N/NC(N)=O)cc([N+](=O)[O-])c1O,1,9,6,4,-14,-1
OC(CNc1ccccc1)COc1ccc(OCC(O)CNc2ccccc2)cc1 (configuration not stated),13,56,36,43,63*,29
COCCCn1c(SCc2cccc(C(F)(F)F)c2)nc2cc(OC)c(OC)cc2c1=N,18,83*,7,38,58*,14
Cc1ccc2c(Cl)cc(Cl)c(OCC(=O)NC(C)(C)C)c2n1,-7,-3,-8,-1,-16,50*
O=C(CC(=O)Nc1ccccn1)Nc1ccccn1,0,-12,-2,-21,-10,-13
O=C(NS(=O)(=O)Nc1ccc(Br)cn1)c1c[nH]c2ccccc12,4,-15,-4,19,-19,2
Cc1ccc(C(=O)NC(=S)N(C)C2CCCCC2)cc1Br,2,23,8,33,60*,85*
S=C(NCCc1ccccc1)Nc1ccc(Nc2ccccc2)cc1,31,20,92*,42,2,-5
CC(C)CCN(C(=O)C1=COCCO1)c1c(N)n(Cc2ccccc2)c(=O)[nH]c1=O,-4,-6,8,25,-1,-1
Cc1c(Br)cc(C(=O)N2CCN(CCO)CC2)c(C)c1C,8,-2,-2,6,-3,3
Cc1[nH]n(C(N)=S)c(=O)c1N=Nc1ccc(S(=O)(=O)N2CCCCCC2)cc1,104*,-5,7,8,-1,14
CC(C)CCNc1nc(-c2ccco2)c2c(c1C#N)CCCC2,0,80*,-6,30,19,41
CCCCCC1=NN2C(=O)CC(=O)N=C2S1,-7,-4,-2,3,1,13
O=C(NNC(=S)NC(=O)c1ccccc1[N+](=O)[O-])c1ccc(Cl)cc1Cl,62,-16,8,7,-4,48
c1ccc(Nc2nc(-c3ccncc3)cs2)cc1,4,-3,-10,-74,65*,0
O=c1[nH]c(NCCO)c(N=Cc2ccccc2)c(=O)[nH]1,-2,-14,-4,3,-3,-1
CCCCCCCC(=O)NNC(=O)Cc1ccccc1,-4,-11,-5,4,-21,-7
c1ccc(-c2nc(-c3ccccn3)no2)cc1,-6,51,40,40,-14,-6
Cc1ccc2[nH]c3c(N4CCc5ccccc5C4)ncnc3c2c1,60,-8,101*,39,8,34
CN(/N=C/c1cc(Cl)cc(Cl)c1O)C(=S)NC(C)(C)C,-5,100*,15,8,-12,28
COc1cc(OC)cc(C(=O)Nc2cccc(-c3ccc(N4CCOCC4)nn3)c2)c1,0,·,9,40,-1,55*
CCc1cccc2c1NC(=O)C21N2CCCC2C(C(=O)c2ccc3ccccc3c2)C12C(=O)Nc1ccccc12 (configuration not stated),-8,50,10,32,-3,13
Cc1cnc(NC(=O)c2cc3c(C)nn(Cc4ccccc4Cl)c3s2)s1,-6,35,-2,41,9,54*
SMILES,Calb FLC,CSC inhib,Beta cell apopt,Mdm2-MdmX inh,T cruzi repl,SKKanGAS inh
COc1ccccc1CNC(=O)Cc1csc(NC(=O)Nc2ccccc2OC)n1,-2,·,5,26,-6,49
CCCn1c(SCC(=O)N2c3ccccc3Sc3ccccc32)nc2ccccc21,?,33,7,35,57*,1
O=c1[nH]c(CN2CCN(C/C=C/c3ccccc3)CC2)nc2ccccc12,2,-14,-7,-8,72*,-4
COc1ccc(C(=O)CC(=O)C(=O)Nc2ccccc2Cl)cc1,-9,5,-2,·,-6,56*
CC(=O)N(C)c1ccc(NC(=S)NCC(C)C)cc1,16,5,-3,1,-10,7
CC1=CC(C)(C)N(C(=O)CSc2nnc(-c3ccc(C)cc3)o2)c2ccc(C)cc21,-5,·,82*,40,14,13
CC(=O)c1c(C)[nH]c(C(=O)Nc2ccc(C)c(C)c2)c1C,96*,-5,-8,-68,17,0
CCCCC(=O)Nc1ncc([N+](=O)[O-])s1,83*,9,9,-27,·,-1
COc1ccc(CN(CC(O)COc2cccc3[nH]cc(C)c23)C(C)(C)C)cc1 (configuration not stated),-18,54,-6,21,9,-3
Cc1nn(Cc2ccc(Cl)cc2)c(C)c1NC(=O)CSc1nc2c(c(C(F)(F)F)n1)CCc1ccccc1-2,25,30,35,8,60*,13
O=C(CCC1CCCN(Cc2cccc3c2OCO3)C1)NCc1ccc(F)c(F)c1 (configuration not stated),-19,·,-5,-6,62*,0
CCc1ccc(-c2cc(C)no2)cc1S(=O)(=O)N1CCN(c2ccccn2)CC1,0,16,2,29,13,6
Cc1cn(-c2cc(C(=O)Nc3ccc(C)c(NC(=O)C(=O)c4c[nH]c5ccccc45)c3)cc(C(F)(F)F)c2)cn1,3,131*,16,46,27,68*
O=C(Nc1c(C(=O)N2CCOCC2)oc2ccccc12)c1ccccc1Cl,6,-5,-3,24,2,-4
Cc1ccc(-n2cc(CNCCc3cscn3)c(-c3ccc(F)cc3)n2)cc1,-6,-8,·,18,34,7
CCCC(O)(CCC)C(=O)NNc1ccc(C)cc1,111*,23,7,-4,15,-15
CCN(Cc1ccccc1)C(=O)C1CCN(c2ncnc3c2nc2n3CCCCC2)CC1,-1,-6,0,40,10,-7
Cc1nn(CC(=O)NCCc2ccccc2)c(C)c1[N+](=O)[O-],-14,3,-12,1,-6,4
Cc1cc(Cl)c(OCCOCCN2CCN(C)CC2)c(Br)c1,0,58,0,14,59*,-5
CSc1cnc2c(N)nc(N(C)C)nc2n1,95*,-4,-1,24,-10,-14
O=c1c(Cl)c(NCc2ccccc2Cl)cnn1C12CC3CC(CC(C3)C1)C2,59,95*,13,24,22,5
Cc1cc(C)nc(N/N=C/c2ccccc2OCc2ccc(Br)cc2)n1,-9,7,-6,-29,7,-2
COc1cccc(/C=N/NC(=O)CNC(=O)c2cccs2)c1O,0,26,86*,14,3,-2
COc1cccc(CN(C)C(=O)CSC(C)C(=O)Nc2cc(C)on2)c1OC (configuration not stated),0,-12,-1,10,-7,-1
